Dynein transport = inhibitors of GR-EGFP nuclear translocation, primary screen, dynein cargo transport inhibitor project, imaging, high-content, 3617.4 mouse cells. test concentration mostly 20 µM; stimulated with dexamethasone, 1 µM; hits give low values. hit rate 0.47% among 220,000. AID 1381, 2008. z-score, hits read low;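 active = plate z-score of nuclear minus cytoplasmic receptor signal below a set negative limit, without overly bright fluorescence or cell loss, cut at about -3.5 in these data, passing the limit was not always enough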;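 also: z-score of nuclear minus cytoplasmic ring GR-EGFP intensity difference per well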
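Buffer or medium: Induction medium lacking tetracycline, stripped serum | Also added: Dexamethasone agonist, 1.0 µM final, for 30 min | Timing: 48 h induction, 1 h compound, 30 min dex at 37 °C | Detection: Formaldehyde fixation, Hoechst nuclear stain, 10x automated fluorescence imaging | Measure: Nuclear versus cytoplasmic GR-EGFP signal, averaged per well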
Ins promoter up = insulin promoter activators in MIN6 cells, imaging, high-content screening, mouse beta cells; MIN6 insulin promoter-GFP reporter; hits give high values; z-score at 5 µM; hit rate 0.3% among 190,000; AID 1625, 2009;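 active = z-score above 3 at 5 µM with at least 500 cells counted in the well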
Autophagy mod = autophagy modulators in MEF cells, primary screen, imaging, high-content, MEF GFP-LC3 | MEF GFP-LC3 puncta imaging; test concentration mostly 10 µM | AID 463193, 2010 | hit rate 0.98% among 190,000 | calls only at 10 µM (by protocol);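 active = percentage of spot-positive cells more than 3 SD above its plate mean, without a fluorescence outlier flag or 80% toxicity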
Insulin prom inh = inhibitors of insulin promoter-driven GFP, primary screen, imaging, TRM-6 cells, eGFP reporter, cell count; reporter expression induced with tamoxifen; inhibition, % at 2 µM; hit rate 0.9% among 130,000;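 active = inhibition above the mean plus 3 SD, with well images judged a real hit on visual review, cut at about 60% in these data, passing the limit was not always enough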
Each line names hits and unclear results; the compound was inactive in the other large screens. Most compounds without a hit are left out; they make up all but 2% or so of the library.

CCOC(=O)CSc1nnc(CNC(=O)c2ccc(S(=O)(=O)N3CCCC3)cc2)n1C	Insulin prom inh 90.0 (no result: Ins promoter up)
C/C(=N\Nc1ccc([N+](=O)[O-])cc1)c1ccc(N)cc1	none
O=C(Nc1ccc(F)cc1)Nc1ccccc1C(=O)NCCN1CCNC1=O	none (no result: Autophagy mod, Insulin prom inh)
CCOc1ccc2[nH]c3c(N4CCN(c5ccccn5)CC4)ncnc3c2c1	Autophagy mod active, Insulin prom inh 88 (no result: Ins promoter up)
Cc1ccc(C)c(NC(=S)Nc2ccc(S(=O)(=O)Nc3ncccn3)cc2)c1	Autophagy mod active (no result: Ins promoter up)
O=C(O)CCc1ccc(S(=O)(=O)N2CCOCC2)cc1	none
CCc1cc2c(NCC3CCCO3)ncnc2s1 (stereo not drawn)	Insulin prom inh 74.2
Cc1ccc2cc3c(N)c(C(=O)N4CCOCC4)sc3nc2c1	none
CCOc1ccccc1C(=O)NCc1ccc2c(c1)OCO2	none
Nc1cc2c(cc1C(=O)c1ccc(Cl)cc1)OCCO2	Insulin prom inh 76
CCn1c([N+](=O)[O-])nc2c1c(=O)[nH]c(=O)n2C	none (no result: Insulin prom inh)
COc1cc(/C=N/NC(N)=S)ccc1OCC(=O)Nc1ccc(C)cc1	none
O=C(c1ccc(-c2ccccc2)cc1)C1CCCN(C(=O)c2ccncc2)C1 (stereo not drawn)	Autophagy mod active
O=C(N/N=C/c1ccc(O)cc1)c1cc(C23CC4CC(CC(C4)C2)C3)[nH]n1	none (no result: Autophagy mod, Insulin prom inh)
COc1ccccc1/C=C/C(=O)c1cc(Br)ccc1OC(=O)c1ccco1	Dynein transport -5.3 (no result: Ins promoter up)
Cc1cc2ccccc2c(=O)n1CC(=O)NCCC1=CCCCC1	none
CCOC(=O)c1ccc(NC(=O)/C=C/c2cccs2)cc1	Autophagy mod active (no result: Insulin prom inh)
COC(=O)c1ccccc1NC(=O)C/C(C)=N/NC(=O)CC#N	Insulin prom inh 71
N#Cc1ccc(-c2ccc(Cl)cc2)nc1SCC(=O)c1cccc(Cl)c1	Ins promoter up 6.9, Autophagy mod active
COC(=O)C1=C(Nc2ccc(C)cc2)C=C(C)C(C(=O)OC)C1c1ccc(OC)cc1 (stereo not drawn)	Autophagy mod active (no result: Ins promoter up)
COc1ccc(C(=O)N/N=C(\C)CC(=O)Nc2cccc(C(F)(F)F)c2)cc1	none (no result: Ins promoter up, Autophagy mod, Insulin prom inh)
COC(=O)c1sc(NC(=O)c2ccco2)c(C#N)c1C	none (no result: Autophagy mod, Insulin prom inh)
Cc1ccc(Cn2c(O)c(N=O)c3ccccc32)cc1	none
COc1ccc(C(=O)/C=C/Nc2ccc([N+](=O)[O-])cc2C)cc1OC	none
O=C(c1ccc([N+](=O)[O-])cc1)N(Cc1ccc(Br)cc1)N1C(=O)CCCC1=O	Autophagy mod active
C=CCN(CC(O)c1cccc([N+](=O)[O-])c1)C(C)CCc1ccccc1 (stereo not drawn)	none (no result: Autophagy mod, Insulin prom inh)
CCSc1nnc(-c2ccccc2NC(C)=O)c(=O)[nH]1	Insulin prom inh 71 (no result: Ins promoter up)
COc1ccc(-c2cc(C(F)F)n3ncc(C(=O)Nc4ccc(C(=O)N5CCOCC5)cc4)c3n2)cc1	Autophagy mod active (no result: Insulin prom inh)
COc1cc(C(=O)OCC(=O)NC(=O)C2CCCCC2)ccc1OC(F)F	none (no result: Insulin prom inh)
COC(=O)/C=c1\[nH]c2nnc(C)n2c1=O	none (no result: Autophagy mod, Insulin prom inh)
Cc1cc(C)nc(NNC(=O)c2ccccc2O)n1	none
Cc1nc2ccccc2nc1N1CCCC1	none (no result: Autophagy mod, Insulin prom inh)
COc1ccccc1C(=O)NC1CCCCCCC1	Autophagy mod active (no result: Ins promoter up)
Cc1ccc(C=Nc2ccccc2C(N)=O)cc1	Autophagy mod active
O=C(OCCN1C(=O)c2cccc3c(N4CCOCC4)ccc(c23)C1=O)c1ccccc1Cl	Autophagy mod active
CC(C)C[C@H](N)c1nnc(S(=O)(=O)Cc2ccc(F)cc2)o1	Dynein transport -3.7 (no result: Insulin prom inh)
CCOC(=O)c1[nH]c2c(c1-c1ccccc1)C(=O)CC(c1ccccc1)C2 (stereo not drawn)	none
CCOc1cc(/C=N\Nc2ccc([N+](=O)[O-])cc2)ccc1OCC(=O)Nc1ccc(C)c(C)c1	Autophagy mod active (no result: Ins promoter up)
CCOC(=O)CSc1cc(C)c(C#N)c2nc3ccccc3n12	none (no result: Insulin prom inh)
Cc1ccc(NC(=S)Nc2ccc(S(=O)(=O)Nc3ncccn3)cc2)c(C)c1	none (no result: Autophagy mod, Insulin prom inh)
O=C(CSc1nc2ccccc2c(=O)n1CCCN1CCOCC1)N1CCN(c2ccccc2)CC1	Autophagy mod active (no result: Insulin prom inh)
Cc1ccc(N2CC(O)=C(c3nc4ccccc4c(=O)[nH]3)C2=N)cc1C	Autophagy mod active
Cc1ccccc1NC(=O)/C=C/c1ccc([N+](=O)[O-])s1	Ins promoter up inconclusive, Autophagy mod active (no result: Insulin prom inh)
COc1cc(-c2nc3ccccc3s2)ccc1O	none
O=C(CCc1nc2ccccc2c(=O)[nH]1)NCc1ccco1	Autophagy mod active (no result: Insulin prom inh)
Cc1ccc(NC(=S)N(CCCN2CCOCC2)Cc2ccco2)cc1C	none

Assay outcomes: PubChem, several laboratories
